# Source: PubChem BioAssay
# SUMO1-SIM PPI: modulators of SUMO1 protein-protein interactions, primary screen, biochemical, uHTS | Small ubiquitin-related modifier 1 (Homo sapiens), P63165 | SUMO1 binding to a labelled peptide, TR-FRET, 1 h | inhibition, % at 20 µM | actives 0.33% (n = 360,000) | AID 602429, 2012; in the data active = inhibition above about 37%
# LMPTP inh: LMPTP phosphatase inhibitors, primary screen, biochemical, fluorescence intensity, uHTS; AID 651560, 2012; Low molecular weight phosphotyrosine protein phosphatase (Homo sapiens), P24666; inhibition, % at 20 µM; recombinant LMPTP-A, OMFP fluorogenic substrate; actives 0.22% (n = 360,000);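 active = compounds that cut the enzyme signal by at least half of the control window in the single-dose screen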;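 also: plate controls were DMSO wells with enzyme plus substrate for no effect and substrate without enzyme for full effect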
#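 Material: LMPTP-A; amount: 0.625 nM enzyme; doses: single 20 µM dose; times: reaction 50 min, room temperature, dark; technique: fluorescence intensity of OMFP turnover product; benchmarks: no-enzyme and uninhibited controls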
# DNMT1 block: human DNMT1 methyltransferase inhibitors, primary screen, biochemical, molecular beacon, fluorescence, HinP1I cleavage, uHTS. inhibition (reported as % activation of signal), % at 10 µM. DNA (cytosine-5)-methyltransferase 1 (Homo sapiens), P26358. AID 588458, 2011. actives 0.83% (n = 360,000); in the data active = inhibition above about 50%
# STEP block: STEP phosphatase inhibitors, primary screen, biochemical, fluorescence intensity, uHTS; Tyrosine-protein phosphatase non-receptor type 5 (Homo sapiens), P54829; recombinant STEP, OMFP fluorogenic substrate; inhibition, % at 20 µM; actives 0.25% (n = 360,000);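 active = inhibition at 20 µM, scaled per plate between control wells, above about 37%, limit read from the data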;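 also: 0% = DMSO with enzyme and substrate and 100% = substrate only without enzyme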
# Target sequence (P54829 whole entry, looked up): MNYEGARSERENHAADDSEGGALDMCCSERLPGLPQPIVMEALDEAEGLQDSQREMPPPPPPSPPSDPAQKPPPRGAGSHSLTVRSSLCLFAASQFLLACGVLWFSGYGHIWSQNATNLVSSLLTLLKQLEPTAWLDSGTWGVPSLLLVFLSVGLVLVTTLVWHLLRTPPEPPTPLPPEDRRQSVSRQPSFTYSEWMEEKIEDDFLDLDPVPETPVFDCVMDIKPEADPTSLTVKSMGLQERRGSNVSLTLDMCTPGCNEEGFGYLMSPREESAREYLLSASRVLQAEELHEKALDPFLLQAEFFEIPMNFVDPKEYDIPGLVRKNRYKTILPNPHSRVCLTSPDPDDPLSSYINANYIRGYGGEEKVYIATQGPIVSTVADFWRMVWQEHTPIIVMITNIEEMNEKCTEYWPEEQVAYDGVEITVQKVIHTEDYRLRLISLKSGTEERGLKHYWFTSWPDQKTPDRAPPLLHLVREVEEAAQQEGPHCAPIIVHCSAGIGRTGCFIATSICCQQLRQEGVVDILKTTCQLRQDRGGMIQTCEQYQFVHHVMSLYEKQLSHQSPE
#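 Measure: Control-normalized % inhibition with plate pattern correction | Test system: STEP phosphatase, cell-free reaction | Medium: pH 6.0 Bis-Tris with DTT and Tween 20 | Technique: Fluorescence, 480/540 nm | Times: Reaction 20 min, ambient temperature | Doses: Single compound dose of 20 µM, 1% DMSO final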
# Scp-1 inhibitor: Scp-1 phosphatase inhibitors, primary screen, biochemical, colorimetric, uHTS; Recombinant Scp1, phosphopeptide, malachite green phosphate absorbance; Carboxy-terminal domain RNA polymerase II polypeptide A small phosphatase 1 (Homo …; actives 0.88% (n = 340,000); inhibition, % at 20 µM;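 active = inhibition above about 50% at 20 µM, limit read from the data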;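 also: plate controls were DMSO wells with enzyme for no effect and wells lacking enzyme for full effect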
#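 Material – SCP-1 phosphatase catalytic domain, residues 76-261 · Buffer or medium – Acidic Tris acetate buffer with magnesium and detergent · Also added – Phospho 17-mer peptide substrate · Compound – single 20 µM dose, 1% DMSO · Times – 45 min room-temperature reaction, 5 min colour, 30 min stabiliser · Technique – Phosphate-binding colour reagent, absorbance read at 630 nm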
# Beacon interf DR: spectral interference with molecular beacon fluorescence, dose response, artefact control for DNMT1 inhibitor project, biochemical, fluorescent molecular beacon | shares compounds with DNMT1 block | spectral interference counter-screen | IC50, µM | 200 tested, under 10 active | AID 602382, 2012; call rule not given here
# DNMT1 inh conf: DNMT1 methyltransferase inhibitor retest, confirmation, biochemical, molecular beacon, fluorescence, single concentration | actives 8% (n = 2,300) | DNMT1 molecular beacon HinP1I cleavage | shares compounds with DNMT1 block | inhibition, % at 10 µM | AID 602385, 2012;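 active = average inhibition of at least 30% in the single-concentration confirmation test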
# DNMT1 interf: beacon fluorescence artifact counter-screen; shares compounds with DNMT1 block; DNMT1 molecular beacon spectral interference counterscreen, fluorescence 485/520; activation (fluorescence interference), % at 10 µM; actives 1% (n = 2,300);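 active = activation of at least 30% at 10 µM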;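 also: DNMT1 catalytic domain with a HinP1I cleavage step and a FAM/dabcyl DNA beacon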
# * marks the source's active call; other numbers are inactive results; / = not tested or not shown. Rows were chosen to be rich in hits. Some 1.7% of all compounds tested hit in one or more screens of this group.
SMILES,SUMO1-SIM PPI,LMPTP inh,DNMT1 block,STEP block,Scp-1 inhibitor,DNMT1 inh conf,DNMT1 interf,others
Cc1ccc(C(=O)Nc2ccc(S(=O)(=O)N3CCN(C)CC3)cc2)cc1,0,0,67*,0,-12,5,4,
O=C(O)C1=C[C@@H](c2ccccc2)C[C@@H](OCc2ccc(CO)cc2)O1,4,-1,1,-1,0,/,/,
CCc1ccc(NC(=O)CNS(=O)(=O)c2c(C)noc2C)cc1,10,1,68*,-1,-14,3,1,
O=C(O)c1cc2ccccc2cn1,1,14,4,3,3,/,/,
CCn1cnc2c1c(=O)n(Cc1cccc(Br)c1)c(=O)n2Cc1ccccc1,6,2,68*,0,-10,9,10,
COc1ccc(C(CNC(=O)c2ccc(S(=O)(=O)Nc3cccc(C)c3C)cc2)N2CCOCC2)cc1 (stereo unspecified),-58,-8,95*,-1,-5,2,6,
OCCNc1nc(-c2ccccc2)nc2ccccc12,6,20,2,0,-3,/,/,
CC(C)CC1NC(=O)N(CC(=O)N2c3ccccc3NC(=O)C2(C)C)C1=O (stereo unspecified),-1,0,1,-2,9,/,/,
COc1ccc(Cl)cc1NC(=O)COC(=O)C1CCCCC1,1,1,-6,1,-10,/,/,
C[n+]1cccc2cccc([O-])c21,40*,52*,78*,7,-14,2,-3,
O=C(Nc1ccc(Cl)cc1)c1cc(-c2cccs2)on1,16,21,50*,8,4,1,2,
CCCCCC1NC(=O)NC1CCCCCC(=O)O (stereo unspecified),2,-2,2,-1,-2,/,/,
COC(=O)CCC(=O)OC1(C)C(=O)C2=CN(Cc3ccc(OC)cc3)C(c3ccc(OC)cc3)=CC2=C(Br)C1=O (stereo unspecified),-15,4,-8,6,-8,/,/,
Cn1nnnc1Sc1ncnc2scc(-c3ccc(C(F)(F)F)cc3)c12,1,0,11,1,-8,/,/,
CCOc1ccc(N(CC(=O)Nc2ccc(C)cc2C)S(C)(=O)=O)cc1,-3,-2,71*,-1,0,-2,0,
Cn1c2ccccc2c(=O)c2c(=O)n(Cc3ccccc3)c(-c3ccc(F)cc3)nc21,-8,1,63*,1,0,0,0,
CC(=O)Nc1cc(-c2cccc(C(=O)N(C)C)c2)cn2c(-c3ccc(C(C)=O)cc3)cnc12,-21,2,1,4,/,/,/,
COC(=O)c1ccc(NC(=O)c2cn(-c3cccc(C)n3)cn2)cc1,4,-3,-21,-8,-2,/,/,
O=C(O)C1CCN(c2ncccn2)CC1,-1,0,81*,-3,4,2,2,
O=C1CCCC2=C1C(c1ccco1)Nc1ccc3ccccc3c12 (stereo unspecified),15,12,103*,4,74*,50*,-5,Beacon interf DR=>99
Cc1nn(CCO)c2nc(-c3cccs3)cc(C(F)(F)F)c12,-10,0,60*,-1,2,3,5,
CC(C)/C=N/NC(=O)c1ccc(Cl)cc1,0,-1,-1,2,-1,/,/,
CCCCCCc1cc2cc(-c3nnc(-c4ccccc4OC)o3)c(=O)oc2cc1O,3,2,100*,-4,7,6,11,
